This note sets out measurements from ChEMBL document CHEMBL4118273, “Design, Synthesis, and Biological Evaluation of Pyrimido[4,5- d]pyrimidine-2,4(1 H,3 H)-diones as Potent and Selective Epidermal Growth Factor Receptor (EGFR) Inhibitors against L858R/T790M Resistance Mutation” (J Med Chem, 2018).

The target in data set [1] is Epidermal growth factor receptor (Homo sapiens, UniProt P00533, L858R/T790M). Briefly: Inhibition of recombinant human GST-tagged EGFR L858R/T790M double mutant expressed in baculovirus expression system using Poly(Glu,Tyr)4:1 as substrate after 1 hr by ELISA. On the technique in general: ELISA stands for enzyme-linked immunosorbent assay.
Data set [2] concerns the target Epidermal growth factor receptor (Homo sapiens, UniProt P00533). Nature of the data set: Inhibition of wild type EGFR in EGF-stimulated human A431 cells assessed as reduction in Akt phosphorylation at Ser-473 residue up to 1000 nM by Western blot method. The procedure, abridged:
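A431 cells lysed in Tris-HCl pH 6.8 buffer with DTT, SDS and glycerol; equal protein amounts resolved on 8% SDS-PAGE, transferred to nitrocellulose and probed for p-EGFR (Y1068), total EGFR, p-AKT (Ser473), total AKT and GAPDH.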
In general terms: In western blotting, separated proteins are transferred to a membrane and probed.

Data set [3] in a line: AUC (0 to t) in ICR mouse at 1 mg/kg, iv by LC-MS/MS analysis. Type of data set: ADME, organism-based. The following applies: in vivo.
A further data set deals with A-431. Nature of the data set: Growth inhibition of human A431 cells xenografted in Balb/c mouse at 50 mg/kg/day, po for 14 days measured every 2 to 3 days during compound dosing relative to control. Type of data set: organism-based. The following applies: A-431, po, read-out: GI. The method in brief:
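BALB/c mice, 4–6 weeks old, implanted subcutaneously in the right flank with about 2 × 10^6 H1975 or A431 cells grown in RPMI-1640 with 10% FBS. At 200–400 mm3 tumors, mice were randomized (six/group) and dosed orally once daily with vehicle or inhibitor for 14 days. Caliper volumes, V = L×W²/2, were taken every 2–3 days; means ± SEM, Student's t test vs vehicle.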
(In general: In xenograft studies the graft and the host belong to different species.)

Data set [4] is described as follows: Half life in ICR mouse at 1 mg/kg, iv by LC-MS/MS analysis. Type of data set: ADME, organism-based. Particulars: in vivo.
A short description of data set [5]: Half life in human liver microsomes at 0.1 uM after 60 mins in presence of NADPH by LC-MS/MS analysis. The class given is ADME, microsome. The method in brief:
(§1)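 Human or mouse liver microsomes (0.33 mg/mL protein) in 0.1 M Tris/HCl pH 7.4 with 5 mM MgCl2, 1 mM NADPH, 0.01% DMSO and 0.005% BSA; test compound at 0.1 µM final, 37 °C for 60 min. Aliquots at 0, 7, 17, 30 and 60 min quenched by methanol precipitation, centrifuged and analysed by LC-MS/MS.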

Data set [6] is described as follows: Half life in mouse liver microsomes at 0.1 uM after 60 mins in presence of NADPH by LC-MS/MS analysis. Type of data set: ADME, microsome. The method in brief:
as §1

Data set [7] has as its system Mus musculus. Nature of the data set: Toxicity in Balb/c mouse xenografted with human NCI-H1975 cells assessed as mortality at 50 mg/kg/day, po once daily for 14 days measured every 2 to 3 days during compound dosing. The following applies: in vivo. Type of data set: organism-based.
Data set [8] concerns Mus musculus. Briefly: Toxicity in Balb/c mouse xenografted with human A431 cells assessed as body weight loss at 50 mg/kg/day, po once daily for 14 days measured every 2 to 3 days during compound dosing. Type of data set: organism-based. Particulars: in vivo. The procedure, abridged:
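A431 or H1975 cells were grown in RPMI-1640 with 10% FBS, and about 2 × 10^6 cells were implanted subcutaneously in the right flank of 4–6-week-old BALB/c mice. At 200–400 mm³, mice were randomized to vehicle or treated groups (n = 6). Dosing was oral, once daily, for 14 days. Body weights were recorded every 2–3 days.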

The nature of data set [9]: Cmax in ICR mouse at 10 mg/kg, po by LC-MS/MS analysis. Particulars: in vivo. The class given is ADME, organism-based. Also noted: dose 10 mg/kg, route oral.
A short description of data set [10]: Cmax in ICR mouse at 1 mg/kg, iv by LC-MS/MS analysis. The class given is ADME, organism-based. The arrangement: dose 1 mg/kg, route intravenous. Particulars: in vivo.

As a reminder, the IC50 is the concentration that inhibits the measured activity by half. By AUC(0-t) is commonly meant exposure summed from dosing to a finite time, without extrapolation to infinity. Broadly, the half-life is the time needed for the level to fall by half in the phase considered. In general, Cmax refers to the highest concentration seen after dosing.

SMILES strings stand for the structures.

Sequence of Epidermal growth factor receptor (Homo sapiens, UniProt P00533) (P00533 whole entry): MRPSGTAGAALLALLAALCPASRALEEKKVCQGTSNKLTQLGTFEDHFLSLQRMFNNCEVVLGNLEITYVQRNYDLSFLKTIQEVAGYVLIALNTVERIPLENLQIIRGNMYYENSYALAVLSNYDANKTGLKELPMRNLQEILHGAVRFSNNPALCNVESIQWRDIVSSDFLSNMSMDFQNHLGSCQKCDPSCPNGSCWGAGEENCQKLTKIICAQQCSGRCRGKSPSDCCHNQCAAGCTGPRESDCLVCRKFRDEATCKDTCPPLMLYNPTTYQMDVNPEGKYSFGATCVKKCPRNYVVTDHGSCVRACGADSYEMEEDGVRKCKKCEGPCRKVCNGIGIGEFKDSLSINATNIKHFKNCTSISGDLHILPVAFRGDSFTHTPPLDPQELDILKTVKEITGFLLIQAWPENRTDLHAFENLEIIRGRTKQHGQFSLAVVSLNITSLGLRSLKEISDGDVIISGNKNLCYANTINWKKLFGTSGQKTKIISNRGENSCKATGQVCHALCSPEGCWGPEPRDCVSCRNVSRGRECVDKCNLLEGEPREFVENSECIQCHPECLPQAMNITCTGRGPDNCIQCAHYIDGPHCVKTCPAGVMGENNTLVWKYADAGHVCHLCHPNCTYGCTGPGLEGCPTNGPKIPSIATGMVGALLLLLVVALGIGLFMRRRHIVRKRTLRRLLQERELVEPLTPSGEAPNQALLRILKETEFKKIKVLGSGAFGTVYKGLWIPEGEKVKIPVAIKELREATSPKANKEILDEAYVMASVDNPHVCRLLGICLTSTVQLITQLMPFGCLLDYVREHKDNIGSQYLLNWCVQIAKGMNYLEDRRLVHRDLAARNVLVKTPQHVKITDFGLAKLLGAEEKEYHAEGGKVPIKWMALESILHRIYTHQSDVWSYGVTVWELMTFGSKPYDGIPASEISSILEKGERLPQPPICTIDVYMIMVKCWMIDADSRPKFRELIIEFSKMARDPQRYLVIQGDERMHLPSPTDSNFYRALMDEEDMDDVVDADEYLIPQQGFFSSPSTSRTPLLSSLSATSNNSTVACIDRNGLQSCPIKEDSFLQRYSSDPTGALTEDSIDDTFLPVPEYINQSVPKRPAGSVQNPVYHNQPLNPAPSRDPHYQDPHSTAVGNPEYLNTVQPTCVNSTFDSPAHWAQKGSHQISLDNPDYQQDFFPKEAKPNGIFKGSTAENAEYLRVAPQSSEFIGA
Sequence of Epidermal growth factor receptor (Homo sapiens, UniProt P00533, L858R/T790M) (P00533 25-1210 T790M/L858R limits assumed): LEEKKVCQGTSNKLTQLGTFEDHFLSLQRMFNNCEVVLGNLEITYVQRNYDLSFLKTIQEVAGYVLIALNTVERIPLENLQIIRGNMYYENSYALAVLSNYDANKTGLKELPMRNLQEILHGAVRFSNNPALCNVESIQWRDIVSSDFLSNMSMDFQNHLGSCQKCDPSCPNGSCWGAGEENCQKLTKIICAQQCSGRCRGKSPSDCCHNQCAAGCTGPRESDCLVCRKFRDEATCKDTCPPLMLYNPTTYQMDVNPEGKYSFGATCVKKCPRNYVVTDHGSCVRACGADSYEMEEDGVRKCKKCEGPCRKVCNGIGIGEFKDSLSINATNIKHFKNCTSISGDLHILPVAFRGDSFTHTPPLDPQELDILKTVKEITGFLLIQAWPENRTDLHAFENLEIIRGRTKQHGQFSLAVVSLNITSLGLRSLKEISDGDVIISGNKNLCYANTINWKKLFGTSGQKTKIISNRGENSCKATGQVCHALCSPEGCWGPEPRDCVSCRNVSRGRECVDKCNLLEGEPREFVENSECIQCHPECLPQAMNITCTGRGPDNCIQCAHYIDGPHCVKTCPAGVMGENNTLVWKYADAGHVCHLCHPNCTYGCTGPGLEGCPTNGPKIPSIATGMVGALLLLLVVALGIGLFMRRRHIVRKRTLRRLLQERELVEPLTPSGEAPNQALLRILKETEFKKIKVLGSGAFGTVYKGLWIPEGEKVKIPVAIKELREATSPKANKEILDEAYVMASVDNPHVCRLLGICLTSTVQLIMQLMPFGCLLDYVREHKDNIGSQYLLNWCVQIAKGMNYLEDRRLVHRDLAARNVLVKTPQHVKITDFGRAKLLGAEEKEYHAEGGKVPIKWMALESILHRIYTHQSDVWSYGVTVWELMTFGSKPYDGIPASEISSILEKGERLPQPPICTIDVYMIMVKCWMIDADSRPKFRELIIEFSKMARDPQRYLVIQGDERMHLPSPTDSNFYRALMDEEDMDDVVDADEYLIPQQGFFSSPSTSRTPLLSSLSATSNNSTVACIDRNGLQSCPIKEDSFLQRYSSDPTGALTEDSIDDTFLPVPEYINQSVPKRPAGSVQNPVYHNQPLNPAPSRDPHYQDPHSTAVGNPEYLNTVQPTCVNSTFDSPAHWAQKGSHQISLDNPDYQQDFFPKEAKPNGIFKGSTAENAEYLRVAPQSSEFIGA

With `C=CC(=O)Nc1cccc(-n2c(=O)n(C(C)C)c(=O)c3cnc(Nc4ccc(N5CCN(C)CC5)cc4OC)nc32)c1`, the IC50 in data set [1] is 0.3 nM. Also, the “inhibition (INH)” value in data set [2] is reported as “Not Active”. The AUC(0-t) in data set [3] amounted to 181 ng·h/mL. Besides, the inhibition at 50 mg/kg in the data set on A-431 was 37%. In data set [4], this molecule showed a half-life of 54 min. Also, the values for the half-life at 0.1 µM in data set [5] and in data set [6] were 85.4 min and 46.1 min, respectively. Also, the Activity entry in the data set on Mus musculus [7] and with Mus musculus [8] was “Non-Toxic” throughout. The Cmax in data set [9] stood at 271 ng/mL; in data set [10] it was 311 ng/mL.
